Measured values as given in ChEMBL document CHEMBL1149528, “4-Phenyl-4-[1H-imidazol-2-yl]-piperidine derivatives as non-peptidic selective delta-opioid agonists with potential anxiolytic/antidepressant properties. Part 2” (Bioorg Med Chem Lett, 2007).

Assays:
Mu-type opioid receptor = Mu-type opioid receptor (Homo sapiens, UniProt P35372); assay: Displacement of [3H]DAMGO from cloned human mu opioid receptor
[1] = target: Kappa-type opioid receptor (Homo sapiens, UniProt P41145); assay: Displacement of [3H]U-69593 from cloned human kappa opioid receptor
Mus musculus [2] = species on record: Mus musculus; assay: Anxiolytic activity in mouse assessed as lowest active dose by neonatal ultrasonic vocalization test; type: functional
How it was run: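 Neonatal mice; read-out is the number and duration of ultrasonic calls. The value is the lowest dose tested that gave a statistically significant reduction in calls.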

Mus musculus [3] = species on record: Mus musculus; assay: Decrease in duration of immobility in mouse assessed as lowest active dose by tail suspension test
[4] = target: Opioid receptors; mu & delta (Homo sapiens) (UniProt P41143+P35372); assay: Selectivity for delta opioid receptor over mu opioid receptor; type: protein assay
[5] = target: Delta-type opioid receptor (Homo sapiens, UniProt P41143); assay: Displacement of [3H]DPDPE from cloned human delta opioid receptor
[6] = target: Opioid receptors; delta & kappa (Homo sapiens) (UniProt P41145+P41143); assay: Selectivity for delta opioid receptor over kappa opioid receptor; type: protein assay
Opioid receptors; delta & kappa (Homo sapiens), sequence (P41143 whole entry, looked up): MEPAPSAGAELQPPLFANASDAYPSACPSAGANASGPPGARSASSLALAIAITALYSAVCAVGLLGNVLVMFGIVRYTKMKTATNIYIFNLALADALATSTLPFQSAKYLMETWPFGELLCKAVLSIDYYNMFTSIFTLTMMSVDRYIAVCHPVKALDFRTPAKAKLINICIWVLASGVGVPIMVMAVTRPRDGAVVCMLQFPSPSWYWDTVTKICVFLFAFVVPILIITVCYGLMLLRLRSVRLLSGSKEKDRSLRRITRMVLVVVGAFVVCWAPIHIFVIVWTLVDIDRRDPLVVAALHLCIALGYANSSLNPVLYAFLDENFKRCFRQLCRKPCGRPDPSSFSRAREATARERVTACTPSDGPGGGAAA
Opioid receptors; delta & kappa (Homo sapiens), sequence (P41145 whole entry, looked up): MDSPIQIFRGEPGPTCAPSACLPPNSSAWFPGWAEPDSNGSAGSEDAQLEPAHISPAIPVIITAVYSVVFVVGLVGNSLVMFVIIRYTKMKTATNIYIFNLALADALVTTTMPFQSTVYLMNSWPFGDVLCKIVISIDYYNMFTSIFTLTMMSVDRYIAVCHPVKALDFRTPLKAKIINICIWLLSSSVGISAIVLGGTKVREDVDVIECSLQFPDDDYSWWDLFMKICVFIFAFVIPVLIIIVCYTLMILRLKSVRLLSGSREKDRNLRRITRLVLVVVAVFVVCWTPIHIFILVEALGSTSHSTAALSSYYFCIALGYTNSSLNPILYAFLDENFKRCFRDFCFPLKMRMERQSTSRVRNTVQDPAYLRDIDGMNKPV

Delta-type opioid receptor, sequence (P41143 whole entry): as the sequence (P41143 whole entry, looked up) above
Kappa-type opioid receptor, sequence (P41145 whole entry): as the sequence (P41145 whole entry, looked up) above
Opioid receptors; mu & delta (Homo sapiens), sequence (P35372 whole entry, looked up): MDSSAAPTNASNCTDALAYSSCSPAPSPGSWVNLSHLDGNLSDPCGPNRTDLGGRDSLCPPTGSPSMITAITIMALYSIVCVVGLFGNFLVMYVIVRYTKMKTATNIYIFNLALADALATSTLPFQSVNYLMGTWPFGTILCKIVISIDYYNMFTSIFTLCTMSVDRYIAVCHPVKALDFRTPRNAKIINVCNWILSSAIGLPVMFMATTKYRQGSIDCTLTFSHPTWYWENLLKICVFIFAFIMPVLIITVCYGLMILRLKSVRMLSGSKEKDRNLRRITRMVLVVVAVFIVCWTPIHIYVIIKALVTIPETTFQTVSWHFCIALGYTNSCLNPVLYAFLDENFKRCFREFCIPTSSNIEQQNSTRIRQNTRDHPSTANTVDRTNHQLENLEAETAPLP
Opioid receptors; mu & delta (Homo sapiens), sequence (P41143 whole entry, looked up): as the sequence (P41143 whole entry, looked up) above
Mu-type opioid receptor, sequence (P35372 whole entry): as the sequence (P35372 whole entry, looked up) above

Structure (SMILES)	Ki (Mu-type opioid receptor)	Ki [1]	Ratio Ki [4]	Ki [5]	further results
CC(C)(C)C(=O)N1CCC(c2ccccc2)(c2nccn2Cc2ccccc2)CC1	> 4650 nM				
CCOC(=O)N1CCC(c2ccccc2)(c2nccn2Cc2ccc(OC)cc2)CC1	> 4650 nM	201 nM			
CCOC(=O)N1CCC(c2ccccc2)(c2nccn2Cc2ccccc2)CC1					Activity (Mus musculus [2]): 10 mg/kg; Activity (Mus musculus [3]): 30 mg/kg
CCOC(=O)N1CCC(c2ccccc2)(c2nccn2Cc2cccc(OC)c2)CC1	> 4650 nM	366 nM			
COCC(=O)N1CCC(c2ccccc2)(c2nccn2Cc2ccccc2)CC1	> 465 nM	622 nM			
CCOC(=O)N1CCC(c2ccccc2)(c2nccn2Cc2cccc(F)c2)CC1	> 465 nM	> 4650 nM			
CCCCOC(=O)N1CCC(c2ccccc2)(c2nccn2Cc2ccccc2)CC1	> 465 nM	188 nM			
COC(=O)c1cccc(Cn2ccnc2C2(c3ccccc3)CCN(C(=O)c3ccccc3)CC2)c1	> 465 nM		> 5.5	85 nM	
CCOC(=O)N1CCC(c2ccccc2)(c2nccn2Cc2ccc(C(=O)OC)cc2)CC1	> 465 nM	25 nM			
CCOC(=O)N1CCC(c2ccccc2)(c2nccn2Cc2ccc3ccccc3c2)CC1	> 465 nM	3120 nM	> 0.7	642 nM	Ratio Ki [6]: 4.8
CCOC(=O)N1CCC(c2ccccc2)(c2nccn2CC2CCCCC2)CC1	> 465 nM		> 3.2	147 nM	
O=C(c1cc(C(F)(F)F)cc(C(F)(F)F)c1)N1CCC(c2ccccc2)(c2nccn2Cc2ccccc2)CC1	> 465 nM		> 16	29 nM	
CCOC(=O)N1CCC(c2ccccc2)(c2nccn2Cc2ccccn2)CC1	> 465 nM		> 2.7	173 nM	
COC(=O)c1ccc(Cn2ccnc2C2(c3ccccc3)CCN(C(=O)c3ccccc3)CC2)cc1	> 4650 nM	88 nM			
O=C(c1ccccc1)N1CCC(c2ccccc2)(c2nccn2Cc2ccccc2)CC1	> 4650 nM	124 nM			Activity (Mus musculus [2]): < 1 mg/kg; Activity (Mus musculus [3]): 10 mg/kg
COC(=O)N1CCC(c2ccccc2)(c2nccn2Cc2ccccc2)CC1	> 4650 nM				
COCC(=O)N1CCC(c2ccccc2)(c2nccn2C(C)c2ccccc2)CC1 (stereo not drawn)	> 4650 nM	> 4650 nM			
CCC(=O)N1CCC(c2ccccc2)(c2nccn2Cc2ccccc2)CC1	> 465 nM				

Structure (SMILES)	Ki (Mu-type opioid receptor)	Ki [1]	Ratio Ki [4]	Ki [5]	further results
CCCOC(=O)N1CCC(c2ccccc2)(c2nccn2Cc2ccccc2)CC1	> 465 nM	> 4650 nM			
CCOC(=O)N1CCC(c2ccccc2)(c2nccn2Cc2ccc(O)cc2)CC1	> 465 nM	108 nM			
O=C(Cc1ccccc1)N1CCC(c2ccccc2)(c2nccn2Cc2ccccc2)CC1	> 465 nM				
CC(C)C(=O)N1CCC(c2ccccc2)(c2nccn2Cc2ccccc2)CC1	> 465 nM	621 nM	> 10	48 nM	Ratio Ki [6]: 13
O=C(OCc1ccccc1)N1CCC(c2ccccc2)(c2nccn2Cc2ccccc2)CC1	> 465 nM	121 nM			
CCOC(=O)N1CCC(c2ccccc2)(c2nccn2C(C)c2ccccc2)CC1 (stereo not drawn)	> 465 nM	62 nM			
Cc1cc(C)c(C(=O)N2CCC(c3ccccc3)(c3nccn3Cc3ccccc3)CC2)c(C)c1	> 4650 nM		> 37	125 nM	
COCC(=O)N1CCC(c2ccccc2)(c2nccn2Cc2ccc(C(=O)OC)cc2)CC1	> 4650 nM	65 nM			
CCOC(=O)N1CCC(c2ccccc2)(c2nccn2Cc2ccc(F)cc2)CC1	> 465 nM		> 6.5	51 nM	
Cc1cc(C)cc(C(=O)N2CCC(c3ccccc3)(c3nccn3Cc3ccccc3)CC2)c1	> 465 nM	284 nM			
O=C(OC1CCCCC1)N1CCC(c2ccccc2)(c2nccn2Cc2ccccc2)CC1	> 465 nM	121 nM	> 63	7.4 nM	Ratio Ki [6]: 16
CC(=O)N1CCC(c2ccccc2)(c2nccn2Cc2ccccc2)CC1	> 465 nM	1010 nM			
O=C(C1CC1)N1CCC(c2ccccc2)(c2nccn2Cc2ccccc2)CC1	> 465 nM		> 20	23 nM	
CC(C)(C)OC(=O)N1CCC(c2ccccc2)(c2nccn2Cc2ccccc2)CC1	> 465 nM	84 nM			
CCN(CC)C(=O)c1ccc(Cn2ccnc2C2(c3ccccc3)CCN(C(=O)c3ccccc3)CC2)cc1	> 4650 nM		> 29	158 nM	
CCOC(=O)N1CCC(c2ccccc2)(c2nccn2C/C=C/c2ccccc2)CC1	> 465 nM		> 1.6	280 nM	
CC(C)OC(=O)N1CCC(c2ccccc2)(c2nccn2Cc2ccccc2)CC1	> 465 nM	201 nM			
CC(c1ccccc1)n1ccnc1C1(c2ccccc2)CCN(C(=O)c2ccccc2)CC1 (stereo not drawn)	> 4650 nM	334 nM			
